The values below come from ChEMBL document CHEMBL1914401, “Aminothiazoles as γ-secretase modulators” (Bioorg Med Chem Lett, 2011).

In data set [1] the target is Gamma-secretase. Kind of data set: Inhibition of gamma secretase in human H4 cells overexpressing human APP assessed as reduction in amyloid beta-42 secretion after 22 hrs. Type of data set: cell-based. The procedure, abridged: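 Human neuroglioma H4 cells overexpressing human APP were seeded at 30,000 cells/well in IMDM with 10% FCS and […] hygromycin B, then held 2 h at 37 °C, 5% CO2. Test agents were given as a ten-point 1:1 serial dilution in IMDM without FCS, with final Me2SO 0.4%, for 22 h. Secreted Aβ42 in the supernatant was measured by bead ECL sandwich (biotin-6E10 capture, ruthenylated BAP15 detection, 3 h RT). IC50 was taken from the dose-response curve.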

Data set [2] concerns the target Cytochrome P450 2D6 (Homo sapiens, UniProt P10635). Kind of data set: Inhibition of CYP2D6. It counts as ADME.
Data set [3] can be described thus: Ratio of drug level in brain to plasma in transgenic mouse overexpressing APP Swedish FAD mutant at 7.2 mg/kg, po and 0.7 mg/kg, iv. Type of data set: ADME, organism-based. To be noted: read-out: BPR. Summed up:
(§1)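 Mouse pharmacokinetics used an iv dose of 0.7 mg/kg and a po dose of 7.2 mg/kg. Compound levels in plasma and brain were determined by LC–MS/MS over 0–24 h.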

Data set [4] is described as follows: Half life in transgenic mouse overexpressing APP Swedish FAD mutant at 7.2 mg/kg, po and 0.7 mg/kg, iv. It counts as ADME, organism-based. The following applies: in vivo. The procedure, abridged:
as §1

Data set [5] concerns Mus musculus. Kind of data set: Antialzheimer activity in po dosed transgenic mouse overexpressing APP Swedish FAD mutant assessed as reduction in amyloid beta-42 level in brain measured after 4 hrs. It counts as functional. The procedure, abridged:
(§2)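 Transgenic mice about 3 months old, overexpressing APP-Swe under the mouse Thy-1 promoter, were dosed orally. Brains were taken 4 h later and homogenized in 1% DEA. Brain Aβ42 was quantified by LP ECL, and brain compound exposure was measured by LC–MS/MS.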

A short description of data set [6]: Oral bioavailability in transgenic mouse overexpressing APP Swedish FAD mutant at 7.2 mg/kg. It counts as ADME, organism-based. To be noted: in vivo. The procedure, abridged:
as §1

Data set [7] deals with Mus musculus. The data set is described as follows: Antialzheimer activity in transgenic mouse overexpressing APP Swedish FAD mutant assessed as reduction in amyloid beta-42 level in brain at 30 mg/kg, po. Type of data set: functional, organism-based. Also noted: dose 30 mg/kg. Summed up: as §2
Data set [8] is described as follows: Volume of distribution at steady state in transgenic mouse overexpressing APP Swedish FAD mutant at 7.2 mg/kg, po and 0.7 mg/kg, iv. Type of data set: ADME, organism-based. The following applies: in vivo, read-out: Vdss. Summed up:
as §1

Data set [9] in a line: Plasma clearance in transgenic mouse overexpressing APP Swedish FAD mutant at 7.2 mg/kg, po and 0.7 mg/kg, iv. It counts as ADME, organism-based. Summed up:
as §1

In data set [10] the target is Cytochrome P450 3A4 (Homo sapiens, UniProt P08684). Kind of data set: Inhibition of CYP3A4. It counts as ADME.
Sequence of Cytochrome P450 3A4 (P08684 whole entry): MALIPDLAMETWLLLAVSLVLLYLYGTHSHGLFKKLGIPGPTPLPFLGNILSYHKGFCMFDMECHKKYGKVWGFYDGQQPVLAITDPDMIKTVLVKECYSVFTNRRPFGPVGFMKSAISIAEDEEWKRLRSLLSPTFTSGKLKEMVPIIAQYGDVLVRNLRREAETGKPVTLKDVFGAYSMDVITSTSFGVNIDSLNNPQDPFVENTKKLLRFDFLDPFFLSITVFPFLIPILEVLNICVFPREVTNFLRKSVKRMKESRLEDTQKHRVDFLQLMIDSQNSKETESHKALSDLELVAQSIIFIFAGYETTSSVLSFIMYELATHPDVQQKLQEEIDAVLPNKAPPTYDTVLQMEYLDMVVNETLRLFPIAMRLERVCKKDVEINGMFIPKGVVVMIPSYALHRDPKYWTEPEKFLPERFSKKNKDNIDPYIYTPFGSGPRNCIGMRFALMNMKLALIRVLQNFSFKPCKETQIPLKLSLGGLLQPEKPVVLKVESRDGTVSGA
The target in data set [11] is Inosine-5'-monophosphate dehydrogenase 2 (Homo sapiens, UniProt P12268). Kind of data set: Inhibition of IMPDH2.
In data set [12] the target is Gamma-secretase (Homo sapiens) (UniProt Q96BI3+Q9NZ42+Q8WW43+P49768+Q92542+P49810). Kind of data set: Modulation of gamma secretase in human H4 cells overexpressing human APP assessed as effect on total amyloid beta up to 20 uM after 22 hrs. It counts as cell-based. The procedure, abridged:
(§3)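 Human H4 neuroglioma cells overexpressing human APP were plated at 30,000 cells/well in IMDM with 10% FCS and […] hygromycin B, and incubated 2 h at 37 °C, 5% CO2. Compounds were added as a ten-point 1:1 serial dilution series in FCS-free IMDM, with final Me2SO 0.4%, for 22 h at 37 °C. The culture supernatant was then assayed.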

Data set [13] has as its target Gamma-secretase. The data set is described as follows: Inhibition of gamma secretase in human H4 cells overexpressing human APP assessed as reduction in amyloid beta-40 secretion after 22 hrs. It counts as cell-based. Summed up:
as §3

Data set [14] can be described thus: Modulation of gamma secretase in cell-based assay assessed as change in notch protein level up to 25 uM.
The target of data set [15] is Gamma-secretase. The data set is described as follows: Modulation of gamma secretase in human H4 cells overexpressing human APP assessed as increase in amyloid beta-38 secretion after 22 hrs. It counts as cell-based. The procedure, abridged:
as §3

Data set [16] deals with Mus musculus. The data set is described as follows: Antialzheimer activity in transgenic mouse overexpressing APP Swedish FAD mutant assessed as reduction in amyloid beta-42 level in brain at 100 mg/kg, po. It counts as functional. Details: scale not given: the % may be the effect or the level left. The procedure, abridged:
as §2

Data set [17] concerns Mus musculus. The data set is described as follows: Antialzheimer activity in transgenic mouse overexpressing APP Swedish FAD mutant assessed as reduction in amyloid beta-42 level in brain at 150 mg/kg, po after 7 hrs. It counts as functional. Details: scale not given: the % may be the effect or the level left. The procedure, abridged:
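Oral dosing was given to APP-Swe transgenic mice (Thy-1 promoter) about 3 months old. Brain homogenates in 1% DEA were analysed by LP ECL for Aβ42.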

Data set [18] deals with Mus musculus. The data set is described as follows: Antialzheimer activity in transgenic mouse overexpressing APP Swedish FAD mutant assessed as reduction in amyloid beta-42 level in brain at 150 mg/kg, po after 4 hrs. Type of data set: functional. Details: scale not given: the % may be the effect or the level left. Summed up:
as §2

Data set [19] in a line: Fraction unbound in transgenic mouse overexpressing APP Swedish FAD mutant. Type of data set: ADME, organism-based. To be noted: in vivo.
Data set [20] deals with Mus musculus. Kind of data set: Antialzheimer activity in transgenic mouse overexpressing APP Swedish FAD mutant assessed as reduction in amyloid beta-42 level in brain at 100 mg/kg, po after 4 hrs. It counts as functional, organism-based. Also noted: dose 100 mg/kg. Summed up: as §2
Data set [21] is described as follows: Inhibition of gamma secretase in rat primary neurons assessed as reduction in amyloid beta-42 secretion.

Active and inactive are the calls of the source. The rule behind the calls is not given here.

Sequence of Cytochrome P450 2D6 (P10635 whole entry): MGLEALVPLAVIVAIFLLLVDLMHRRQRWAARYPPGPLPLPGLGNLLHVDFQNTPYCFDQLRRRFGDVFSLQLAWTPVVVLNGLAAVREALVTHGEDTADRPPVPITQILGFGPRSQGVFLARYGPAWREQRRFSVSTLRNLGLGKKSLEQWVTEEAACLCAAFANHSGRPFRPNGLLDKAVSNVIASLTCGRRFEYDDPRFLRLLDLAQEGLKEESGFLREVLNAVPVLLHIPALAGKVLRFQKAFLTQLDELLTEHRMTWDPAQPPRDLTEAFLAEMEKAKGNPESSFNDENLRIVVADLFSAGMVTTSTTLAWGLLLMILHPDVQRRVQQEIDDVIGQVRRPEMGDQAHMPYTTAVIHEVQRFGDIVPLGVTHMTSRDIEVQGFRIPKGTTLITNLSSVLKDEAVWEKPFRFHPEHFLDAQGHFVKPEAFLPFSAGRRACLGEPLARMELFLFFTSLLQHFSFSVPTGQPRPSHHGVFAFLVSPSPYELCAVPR

In the case of `Cc1ncc(C)c(-c2ccc(Nc3nc4c(s3)CCCC4c3ccccc3)cc2)n1` (stereo not drawn), the figures for the IC50 in data set [1] and in [2] were 2870 nM and < 500 nM, respectively.
Take `COc1cc(Nc2nc3c(s2)CCCC3c2ccccc2)ccc1-n1cnc(C)c1` (stereo not drawn): the Kp in data set [3] came out at 0.4. Further, the half-life in [4] was 2.5 h. The ED50 in data set [5] was 40 mg/kg. Besides, the IC50 in [1] was 44 nM; in data set [2] it was < 200 nM. The bioavailability in data set [6] came to 25%. The result in data set [7] was Active. Further, the Vd in data set [8] turned out to be 4.6 L/kg. Also, in data set [9], the clearance was found to be 18.3 mL/min/kg.
Regarding `COc1ccc(Br)cc1-c1csc(Nc2ccc(-n3ccnc3)cc2)n1`, the IC50 in data set [1] was > 5000 nM; in data set [2], < 500 nM; in [10], < 200 nM.
On the same counts, the results for `COc1ccc(Br)cc1-c1csc(Nc2ccc(-n3ccnc3)c(OC)c2)n1` are 789 nM, < 500 nM and < 200 nM.
For `Cc1nsc(-c2ccc(Nc3nc4c(s3)CCCC4c3ccccc3)cc2)n1` (stereo not drawn), the figures for the IC50 in [1] and in data set [2] were 651 nM and < 500 nM, respectively.
Regarding `COc1cc(Nc2nc(C)c(Cc3cccc(Cl)c3)s2)ccc1-c1cnco1`, the IC50 was 400 nM in [11], 815 nM in data set [1], 3700 nM in data set [13] and < 500 nM in [2]. The result in data set [12] and in data set [14] was inactive. For the same compound, the EC50 in data set [15] came out at 1500 nM.
With `Cc1cn(-c2ccc(Nc3nc4c(s3)CCCC4c3ccccc3)cc2C)cn1` (stereo not drawn), the IC50 in data set [1] was 733 nM; in data set [2], < 500 nM.
In the case of `COc1cc(Nc2nc3c(s2)CCCC3c2ccccc2)ccc1-c1cnc(C)o1` (stereo not drawn), the IC50 in data set [1] is 86 nM; in [2] it was < 500 nM. Also, the Activity in [16] came out at 47%.
In the case of `COc1cc(Nc2nc3c(s2)CCCC3c2ccccc2)ccc1-c1sc(C)nc1C` (stereo not drawn), the IC50 in data set [1] was 212 nM; in data set [2], < 500 nM.
On the same counts, the results for `COc1cc(N(Cc2ccccc2)c2nc(C)c(Cc3ccc(Cl)cc3)s2)ccc1-n1cnc(C)c1` are > 40000 nM and < 500 nM.
Take `Cc1ncc(-c2ccc(Nc3nc4c(s3)CCCC4c3ccccc3)cc2)o1` (stereo not drawn): the IC50 in [1] was 133 nM; in data set [2], < 500 nM.
Turning to `c1ccc(C2CCCc3sc(Nc4ccc(-n5cncn5)cc4)nc32)cc1` (stereo not drawn), the values for the IC50 in [1] and in data set [2] were 5550 nM and < 500 nM, respectively.
For `Cc1cc(-c2ccc(Nc3nc4c(s3)CCCC4c3ccccc3)cc2)nc(C)n1` (stereo not drawn), the IC50 in [1] was 483 nM; in data set [2] it was < 500 nM.
As for `COc1cc(Nc2ncc(C(O)c3ccc(Cl)cc3)s2)ccc1-n1cnc(C)c1` (stereo not drawn), the IC50 in data set [1] was 339 nM; in data set [2], < 500 nM.
For the compound `c1ccc(C2CCCc3sc(Nc4ccc(-c5ccncc5)cc4)nc32)cc1` (stereo not drawn), the figures for the IC50 in [1] and in data set [2] were 319 nM and < 500 nM, respectively. The result in [16] was inactive.
In the case of `Cc1cn(-c2ccc(Nc3nc4c(s3)CCCC4c3ccccc3)cc2Cl)cn1` (stereo not drawn), the values for the IC50 in data set [1] and in data set [2] were 675 nM and < 200 nM, respectively.
As to `COc1ccc(Br)cc1-c1csc(Nc2ccc(-n3cnc(C)c3)c(OC)c2)n1`, the IC50 in data set [1] is 898 nM; in data set [2] it was < 500 nM; in data set [10], 2200 nM.
As for `COc1cc(Nc2nc(C)c(Cc3cccc(Cl)c3)s2)ccc1-n1cnc(C)c1`, the IC50 in [1] was 214 nM; in data set [2] it was < 500 nM. The Activity was found to be 22% in data set [17] and 47% in data set [18]. Moreover, the Fu in data set [19] is < 0.1%.
Take `Cc1cn(-c2ccc(Nc3nc4c(s3)CCCC4c3ccccc3)cc2O)cn1` (stereo not drawn): the IC50 in [1] is 209 nM; in data set [2], < 500 nM.
As for `COc1cc(Nc2nc3c(s2)CCCC3c2ccccc2)ccc1C#N` (stereo not drawn), the concentration for half-maximal inhibition (IC50) was 3360 nM in data set [1] and < 500 nM in data set [2].
On to `COc1cc(Nc2nc3c(s2)CCCC3c2ccccc2)ccc1-c1cnn(C)c1` (stereo not drawn), for which the IC50 in data set [1] was 244 nM; in data set [2], < 500 nM. In data set [20], the outcome was inactive.
As for `COc1cc(/C=C2\CCCN([C@@H](C)c3ccc(F)cc3)C2=O)ccc1-n1cnc(C)c1`, in data set [21], the IC50 was determined as 42 nM.
In the case of `Cc1cn(-c2ccc(Nc3nc4c(s3)CCCC4c3ccccc3)cc2)cn1` (stereo not drawn), the IC50 is 133 nM in data set [1] and < 500 nM in data set [2].
In the case of `COc1cc(Nc2nc3c(s2)CCCC3c2ccccc2)ccc1-c1nc(C)no1` (stereo not drawn), the IC50 is 3430 nM in data set [1] and < 500 nM in data set [2].
For the compound `COc1cc(Nc2nc(C(C)(C)c3ccc(Cl)cc3)cs2)ccc1-n1cnc(C)c1`, the IC50 in data set [1] is 136 nM; in [2], < 500 nM.
Taken in the same sequence, the figures for `c1ccc(C2CCCc3sc(Nc4ccc(-c5ccnnc5)cc4)nc32)cc1` (stereo not drawn) were 376 nM and < 500 nM.
As to `Cc1cn(-c2ccc(Nc3nc4c(s3)CCCC4c3ccccc3)cc2C(F)(F)F)cn1` (stereo not drawn), the IC50 in data set [1] is > 1250 nM; in data set [2], < 500 nM.
Regarding `COc1cc(Nc2nc3c(s2)CCCC3c2ccccc2)ccc1-c1nnc(C)o1` (stereo not drawn), the IC50 was 999 nM in data set [1] and < 500 nM in data set [2].
Take `Cc1cn(-c2ccc(Nc3nc4c(s3)CCCC4c3ccccc3)cc2F)cn1` (stereo not drawn): the IC50 in data set [1] is 52 nM; in data set [2] it was < 500 nM.
On to `Cc1nc(C)c(-c2ccc(Nc3nc4c(s3)CCCC4c3ccccc3)cc2)o1` (stereo not drawn), for which the IC50 in [1] was 127 nM; in [2], < 500 nM.
On to `COc1ccc(Br)cc1-c1csc(Nc2ccc(-n3cnc(C)c3)cc2)n1`, for which the figures for the IC50 in data set [1], in data set [2] and in data set [10] were 880 nM, < 500 nM and 1200 nM, respectively.
For `Cc1cn(-c2ccc(Nc3nc4c(s3)CCCC4c3ccccc3)cc2C#N)cn1` (stereo not drawn), the IC50 in data set [1] is 123 nM; in data set [2], < 200 nM.
As for `COc1cc(Nc2nc3c(s2)CCCC3c2ccccc2)ccc1-c1cnc(C)s1` (stereo not drawn), the IC50 is 252 nM in data set [1] and < 500 nM in data set [2]. Also, the outcome in data set [16] was inactive.

What is called IC50 is the concentration that inhibits the measured activity by half. What is called half-life is how long it takes for the measured level to halve. One may read the ED50 as the dose that gives a 50% effect, or the effect in half of the subjects. The bioavailability is dose-corrected exposure relative to a reference, in per cent. One may read the EC50 as the concentration at which the effect is half-maximal.
